# Test results: ChEMBL document CHEMBL4340532, “Design, synthesis, and biological evaluation of novel 2'-deoxy-2'-fluoro-2'-C-methyl 8-azanebularine derivatives as potent anti-HBV agents” (Bioorg Med Chem Lett, 2019)
# What was measured:
# [1] = Cytotoxicity against human HepG2 cells supplemented with fresh medium containing compound every 3 days for 9 days measured post-last dose by MTT assay; format: cell-based
# Procedure, shortened: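 HepG2 cells were exposed to compound for 3 or 9 days and viability was read by MTT assay. CC50 is the concentration causing 50% cytotoxicity. Results are mean ± SD of three experiments.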
# Hepatitis B virus [2] = assay: Antiviral activity against Hepatitis B virus infected in human HepG2.2.15 cells assessed as inhibition of HBeAg secretion at 20 uM supplemented with fresh medium containing compound every 3 days for 6 days and measured on day 9 by ELISA relative to control; format: functional
# Procedure, shortened: (§1)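 HepG2.2.15 cells were exposed to compound for up to 9 days. The initial screen used 20 µM for 9 days, with lamivudine (20 µM) as positive control. Follow-up used 10, 20 or 40 µM sampled at days 3, 6 and 9. HBsAg and HBeAg were quantified in culture supernatant by ELISA and compared with a no-drug control. Results are mean ± SD of three experiments.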
# Hepatitis B virus [3] = assay: Antiviral activity against Hepatitis B virus infected in human HepG2.2.15 cells assessed as inhibition of HBsAg secretion at 20 uM supplemented with fresh medium containing compound every 3 days for 6 days and measured on day 9 by ELISA relative to control; format: functional; procedure, shortened: as §1
smiles,measurement,setting,value
C[C@@]1(F)[C@H](O)[C@@H](CO)O[C@H]1n1nnc2c(N)ncnc21,CC50 at 216 h,[1],> 600 µM
same,inhibition (INH),Hepatitis B virus [2],10%
same,inhibition (INH),Hepatitis B virus [3],9.9%
